Assay results: ChEMBL document CHEMBL1125874, “N-(4-Isoxazolylthiazol-2-yl)oxamic acid derivatives as potent orally active antianaphylactic agents” (1991)
The source made the active and inactive calls.

Columns and labels:
Rattus norvegicus [1] = assay: Antianaphylactic activity against IgE-mediated rat passive cutaneous anaphylaxis (PCA) model after intraperitoneal administration.; assay type: functional; conditions: ip
How it was run: (§1)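 Female Sprague-Dawley rats (~200 g) received rat anti-ovoalbumin IgE antiserum intradermally at four back sites. Drug in 2% gum arabic given po (10 mL/kg) 10 min or ip (5 mL/kg) 5 min before challenge. Blue-spot area measured at 30 min versus vehicle controls. ED50 by linear regression on at least three doses.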

Rattus norvegicus [2] = assay: Antianaphylactic activity against IgE-mediated rat passive cutaneous anaphylaxis (PCA) model after oral administration.; assay type: functional; how it was run: as §1
Cavia porcellus [3] = assay: Aantianaphylactic activity at the bronchopulmonary level against IgG-mediated APA model of guinea pig when administered intraperitoneally.; assay type: functional; conditions: ip
How it was run: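 Guinea pigs (either sex, 300-400 g) sensitized by a single ip dose of ovoalbumin in liquid petrolatum (20 mg/mL). Tested 3 weeks later. Drug given ip in 2% gum arabic (5 mL/kg) 30 min before aerosol challenge with 2% ovoalbumin. Read-out is delay to severe dyspnea in seconds, with 3 min cutoff. ED50 by linear regression.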

Cavia porcellus [4] = species on record: Cavia porcellus; assay: Inhibitory effect on Antigen-induced SRS-A (slow reacting substance of anaphylaxis) like material release from sensitized guinea pig lung fragments at a concentration of 10 E -5 M; assay type: functional
How it was run: (§2)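 Lungs from ovoalbumin-sensitized guinea pigs were taken at 3 weeks and minced in Krebs' solution (0.1 g tissue/mL). Suspension incubated 15 min at 37 °C. Drug added, then ovoalbumin 1 μg 5 min later, for 15 min at 37 °C. SRS-A-like activity of the filtrate assayed on isolated guinea pig ileum, as % inhibition versus saline controls.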

Cavia porcellus [5] = species on record: Cavia porcellus; assay: Inhibitory effect on Antigen-induced SRS-A (slow reacting substance of anaphylaxis) like material release from sensitized guinea pig lung fragments at a concentration of 10 E -6 M; assay type: functional; how it was run: as §2
Cavia porcellus [6] = species on record: Cavia porcellus; assay: Inhibitory effect on Antigen-induced SRS-A (slow reacting substance of anaphylaxis) like material release from sensitized guinea pig lung fragments at a concentration of 10 E -8 M; assay type: functional; how it was run: as §2
Rattus norvegicus [7] = assay: Antianaphylactic activity at the bronchopulmonary level against IgE-mediated rat PPA model when administered intravenously.; assay type: functional; conditions: iv
How it was run: (§3)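 Rats passively sensitized iv with anti-ovoalbumin serum (1 mL/rat). Challenge was iv ovoalbumin 4 mg/kg. Bronchoconstriction measured as air overflow (Konzett-Rössler). Drug given po in 2% gum arabic (10 mL/kg) 30 min before, or iv in 10% DMSO (1 mL/kg) 15 min before. ED50 by linear regression.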

Rattus norvegicus [8] = assay: Antianaphylactic activity at the bronchopulmonary level against IgE-mediated rat PPA model when administered orally.; assay type: functional; conditions: po; how it was run: as §3
Cavia porcellus [9] = species on record: Cavia porcellus; assay: Inhibitory effect on Antigen-induced SRS-A (slow reacting substance of anaphylaxis) like material release from sensitized guinea pig lung fragments at a concentration of 10 E -7 M; assay type: functional; how it was run: as §2
Cavia porcellus [10] = species on record: Cavia porcellus; assay: Inhibitory effect on Antigen-induced SRS-A (slow reacting substance of anaphylaxis) like material release from sensitized guinea pig lung fragments at a concentration of 10 E -4 M; assay type: functional; how it was run: as §2
Rattus norvegicus [11] = assay: Antianaphylactic activity against IgE-mediated rat PCA model after oral administration; Not active; assay type: functional, organism-based; how it was run: as §1

SMILES	ED50 (Rattus norvegicus [1]) [mg/kg]	ED50 (Rattus norvegicus [2]) [mg/kg]	other results
CCOCCOC(=O)C(=O)Nc1nc(-c2conc2C)cs1	> 100	> 100	–
CCOCCOC(=O)C(=O)Nc1nc(-c2cc(COC)no2)cs1	2.4	0.7	–
CCOC(=O)C(=O)Nc1nc(-c2cc(C)no2)cs1	0.2	0.7	–
NCCCC[C@H](N)C(=O)O.O=C(O)C(=O)Nc1nc(-c2cc(-c3ccccc3)no2)cs1	0.24	2.4	–
NCCO.O=C(O)C(=O)Nc1nc(-c2cc(-c3c(F)cccc3Cl)no2)cs1	2.4	> 30	–
CCOCCOC(=O)C(=O)Nc1nc(-c2cc(Cl)no2)cs1	6	> 30	–
NCCO.O=C(O)C(=O)Nc1nc(-c2cc(Br)no2)cs1	7	> 30	–
CCOCCOC(=O)C(=O)Nc1nc(-c2c(-c3c(F)cccc3Cl)noc2C)cs1	> 10	> 30	–
NCCCC[C@H](N)C(=O)O.O=C(O)C(=O)Nc1nc(-c2conc2-c2ccccc2)cs1	> 100	> 100	–
CCOCCOC(=O)C(=O)Nc1nc(-c2c(-c3ccccc3)noc2C)cs1	> 10	> 100	–
CCOCCOC(=O)C(=O)Nc1nc(-c2cc(C)no2)cs1 [ASOBAMAST]	0.04	1.3	ED50 (Cavia porcellus [3]): 185 mg/kg; Inhibition (Cavia porcellus [4]): 52%; Inhibition (Cavia porcellus [5]): 48%; Inhibition (Cavia porcellus [6]): 18%; ED50 (Rattus norvegicus [7]): 0.09 mg/kg; ED50 (Rattus norvegicus [8]): 4.7 mg/kg; Inhibition (Cavia porcellus [9]): 43%
CCOCCOC(=O)C(=O)Nc1nc(-c2cc(OC)no2)cs1	3	11	–
Cc1cc(-c2csc(NC(=O)C(=O)O)n2)no1.NCCCC[C@H](N)C(=O)O	1.7	17	–
CCOCCOC(=O)C(=O)Nc1nc(-c2cc(-c3c(F)cccc3Cl)no2)cs1	1.1	> 30	–
NCCO.O=C(O)C(=O)Nc1nc(-c2cc(CO)no2)cs1	0.007	0.7	–
COc1cc(-c2csc(NC(=O)C(=O)O)n2)on1.NCCO	1.2	8	–
NCCO.O=C(O)C(=O)Nc1nc(-c2cc(-c3ccccc3)no2)cs1	0.24	0.6	–
NCCO.O=C(O)C(=O)Nc1nc(-c2cc(CO)on2)cs1	> 100	> 30	–

SMILES	ED50 (Rattus norvegicus [1]) [mg/kg]	ED50 (Rattus norvegicus [2]) [mg/kg]	other results
O=C([O-])c1cc(=O)c2c(OCC(O)COc3cccc4oc(C(=O)[O-])cc(=O)c34)cccc2o1.[Na+].[Na+] [CROMOLYN SODIUM]	12	–	ED50 (Cavia porcellus [3]): > 1000 mg/kg; Inhibition (Cavia porcellus [10]): 46%; Inhibition (Cavia porcellus [4]): 38%; Inhibition (Cavia porcellus [5]): 20%; ED50 (Rattus norvegicus [11]): inactive; ED50 (Rattus norvegicus [7]): 0.82 mg/kg; ED50 (Rattus norvegicus [8]): > 100 mg/kg
CCOCCOC(=O)C(=O)Nc1nc(-c2cc(C)on2)cs1	1.3	2	–
COCCOC(=O)C(=O)Nc1nc(-c2cc(Br)no2)cs1	7	> 100	–
Cc1cc(-c2csc(NC(=O)C(=O)O)n2)on1.NCCCC[C@H](N)C(=O)O	0.3	6	–
NCCO.O=C(O)C(=O)Nc1nc(-c2cc(-c3ccccc3)on2)cs1	0.23	2.6	–
NCCO.O=C(O)C(=O)Nc1nc(-c2cc(Cl)no2)cs1	> 30	> 30	–
O=C(Nc1nc(-c2cc(-c3c(F)cccc3Cl)no2)cs1)C(=O)OCc1ccccc1	> 30	> 30	–
NCCO.O=C(O)C(=O)Nc1nc(-c2conc2-c2c(F)cccc2Cl)cs1	30	> 100	–
CCOCCOC(=O)C(=O)Nc1nc(-c2cc(OCc3ccccc3)no2)cs1	3.7	> 100	–
CC(C)(C)OC(=O)C(=O)Nc1nc(-c2cc(-c3ccccc3)no2)cs1	9	7	–
CCOCCOC(=O)C(=O)Nc1nc(-c2cc(-c3ccccc3)on2)cs1	0.2	13	–
CCOCCOC(=O)C(=O)Nc1nc(-c2cc(Br)no2)c(CC)s1	3	9	–
NCCCC[C@H](N)C(=O)O.O=C(O)C(=O)Nc1nc(-c2cc(Br)no2)cs1	0.5	8	–
CCOC(=O)C(=O)Nc1nc(-c2cc(Br)no2)cs1	12	> 100	–
CCOCCOC(=O)C(=O)Nc1nc(-c2cc(Br)no2)cs1	11	> 30	–
O=C(O)C(=O)Nc1nc(-c2cc(Br)no2)cs1	3	> 30	–
CCOCCOC(=O)C(=O)Nc1nc(-c2cc(CO)on2)cs1	1.8	14	–
CCOCCOC(=O)C(=O)Nc1nc(-c2cc(C(=O)OCC)no2)cs1	0.08	1.9	–
